# Screens: PubChem BioAssay, The Scripps Research Institute Molecular Screening Center
# PRMT1 FP inh = PRMT1 methyltransferase inhibitors, primary screen, biochemical, fluorescence polarization. Protein arginine N-methyltransferase 1 (Homo sapiens), Q99873. recombinant PRMT1, activity-based probe fluorescence polarization. inhibition, % at 2.79 µM. 370,000 compounds, 1.3% hits;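 active = inhibition above about 21% made by adding two undisclosed values, limit read from the data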
# TCR CD3 inh = inhibitors of human TCR-CD3 interaction, primary screen, biochemical, fluorescence, TAMRA-labeled TCR probe; T-cell receptor (TCR); inhibition, % at 9.4 µM; 360,000 compounds, 0.37% hits; AID 651800, 2012; in the data active = inhibition above about 19%;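 note: recombinant mutant TCR 2C K166C tagged with TAMRA read by polarization; 0% = receptor in buffer alone and 100% = receptor with positive control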
# SIAE inh = human SIAE inhibitors, primary screen, biochemical, fluorescence polarization, FP-Rh probe, 1536-well HTS; AID 1053197, 2014; SIAE FP-Rh probe binding; 370,000 compounds, 0.69% hits; inhibition, % at 9.66 µM; Sialate O-acetylesterase (Homo sapiens), Q9HAT2;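 active = inhibition above a cutoff: mean of compounds within the control limits plus 3 SD of those, cut at about 17% in these data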;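 note: 0% = plate median of compound wells and 100% = probe without SIAE protein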
# Target sequence (Q9HAT2 whole entry, looked up): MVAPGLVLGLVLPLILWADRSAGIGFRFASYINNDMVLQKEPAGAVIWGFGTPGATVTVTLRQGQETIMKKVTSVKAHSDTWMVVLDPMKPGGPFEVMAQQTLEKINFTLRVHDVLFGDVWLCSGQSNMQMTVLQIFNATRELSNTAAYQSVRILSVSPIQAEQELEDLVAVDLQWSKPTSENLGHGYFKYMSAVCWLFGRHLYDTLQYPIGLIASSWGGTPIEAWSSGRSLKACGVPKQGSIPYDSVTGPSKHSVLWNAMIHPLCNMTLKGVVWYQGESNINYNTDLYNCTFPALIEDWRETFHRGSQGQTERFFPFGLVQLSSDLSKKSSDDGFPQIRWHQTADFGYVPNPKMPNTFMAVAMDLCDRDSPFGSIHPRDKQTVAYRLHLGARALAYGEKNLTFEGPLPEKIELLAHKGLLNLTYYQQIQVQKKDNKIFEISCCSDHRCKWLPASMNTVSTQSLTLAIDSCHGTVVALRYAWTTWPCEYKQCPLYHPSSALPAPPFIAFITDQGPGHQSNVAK
# HTRA1 inhibitor = HTRA1 serine protease inhibitors, primary screen, biochemical, fluorescence polarization, HTS; Q92743; recombinant HTRA1, FP-rhodamine activity-based probe; inhibition, % at 5.96 µM; 340,000 compounds, 0.5% hits; in the data active = inhibition above about 36%;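 note: 0% = enzyme with DMSO and 100% = wells lacking enzyme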
# ABHD4 inh = ABHD4 inhibitors, primary screen, biochemical, fluorescence polarization, mouse | purified mABHD4, FP-Rh probe fluorescence polarization | (Lyso)-N-acylphosphatidylethanolamine lipase (Mus musculus), Q8VD66 | AID 720543, 2013 | 370,000 compounds, 0.54% hits | inhibition, % at 8.92 µM;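 active = inhibition exceeding the mean over every tested compound plus 3 SD, cut at about 30% in these data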;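 note: 0% = plate median of compound wells and 100% = S159A mutant with DMSO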
#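 Assay system: mABHD4 protein; medium: HEPES pH 7.0, NaCl, Pluronic buffer; dosing: 8.92 µM, single dose; schedule: 45 min + 60 min at 25 °C; signal: FP readout, ex 525 nm / em 598 nm; read-out: normalized percent inhibition of probe labeling; repeats: single replicate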
# SIAE inh conf = human SIAE inhibitors, retest, confirmation, biochemical, fluorescence polarization, FP-Rh probe, triplicate. inhibition, % at 9.66 µM. shares compounds with SIAE inh. AID 1117263, 2014. SIAE FP-Rh activity-based probe. 2,300 compounds, 13% hits;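 active = mean inhibition of the replicates above the hit cutoff set in the primary screen, cut at about 17% in these data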;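 note: 0% = SIAE with DMSO and probe and 100% = probe without SIAE; inhibitors lower polarization as more probe stays unbound to SIAE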
# * hit, by the source's call; . = not tested or not shown; + = active, no number. Hits are enriched below; roughly 2.5% of the tested compounds scored in any of these assays.
SMILES,PRMT1 FP inh,TCR CD3 inh,SIAE inh,HTRA1 inhibitor,ABHD4 inh,SIAE inh conf
COc1ccc(C(=O)OCC(=O)N2CCc3ccccc3C2)cc1OC,3,2,2,-1,4,.
O=C(NS(=O)(=O)c1ccccc1[N+](=O)[O-])[C@H]1O[C@@H](n2ccc(=O)[nH]c2=O)[C@H](O)[C@@H]1O,-1,4,30*,.,-1,30*
COc1nc(OC)nc(N2CCC(C(=O)N(C)Cc3ccco3)CC2)n1,5,.,2,.,3,.
CCOc1ccc2[nH]c3c(NCCO)ncnc3c2c1,3,-2,11,4,8,.
O=C(CSc1ccc(-c2cccnc2)nn1)N1CCCCCC1,0,10,27*,2,-3,1
Cc1ccc(S(=O)(=O)N(C)C)cc1NC(=O)c1sccc1Cl,-2,0,17*,-1,-2,-2
CC(=O)N/C(N)=N/c1nc(=O)c2ccccc2s1,3,1,8,-2,4,.
COc1c(/C=C2\SC(=Nc3ccccc3Cl)NC2=O)cccc1[N+](=O)[O-],-2,-8,-8,-60,-21,.
O=C(Nc1ccc(F)cc1)Nc1cc(S(=O)(=O)N2CCOCC2)ccc1N1CCCC1,3,0,20*,-1,2,17*
COc1ccc(S(=O)(=O)Nc2cc3c4c(c2)CCN4C(=O)CC3)cc1,-2,-4,17*,-4,-5,5
CCOc1ccc2c(c1)-c1c(ssc1=S)C(C)(C)N2C(=O)CSC1=NCCS1,13,-6,11,17,28,.
CCOC(=O)C1=C(C(=O)OCC)C2N(Cc3ccc(C#N)cc3)c3ccccc3[C@@]23C[C@@H](C(=O)OC)N(S(=O)(=O)c2ccc(C)cc2)C3=N1 (some centres undefined),-1,0,-19,.,0,.
CCOC(=O)C1=C(c2ccccc2)NC(=O)NC1c1cc(Cl)c(O)c(OC)c1 (centres undefined),3,5,5,8,-6,.
COc1cc2ncnc(NCCCN3CCOCC3)c2cc1OC,-8,-3,38*,-1,-1,1
O=C(Cc1cn(Cc2ccccc2)c2ccccc12)Nc1ccc(Nc2cccnc2)cc1,14,-8,26*,.,22,28*
CCOC(=O)c1ccc(S(=O)(=O)N2CCN(Cc3cc4c(cc3O)OCO4)CC2)cc1,11,2,6,7,7,.
C=CCN1C(=O)[C@@H](CC(=O)N2CCOCC2)[C@]2(C(=O)OCC)CCCCC/C=C/12,1,.,-1,.,1,.
COc1ccc(OC)c(NC(=O)CSc2nc3[nH]c(=O)cc(O)c3s2)c1,14,6,19*,-3,16,-3
COc1cccc(-c2noc(C(C)n3nc(C)c([N+](=O)[O-])c3C)n2)c1 (centres undefined),0,0,34*,-7,-13,-1
CCOc1ccc(/C=C2/SC(=O)NC2=S)cc1,13,2,+,-8,-1,-11
COC(=O)[C@]12C[C@H](CC(=O)NCCCCc3ccccc3)C(=O)N(Cc3cccc4ccccc34)C1=C[C@H](C(C)C)O[C@@H]2C1CC1,-5,.,-8,.,-16,.
O=C(O)C1=C[C@@H](c2csc3ccccc23)C[C@@H](OCc2ccc(CO)cc2)O1,2,5,22*,-1,4,-1
Cn1cc(CC(=O)Nc2ccc(Nc3cccnc3)cc2)c2ccccc21,2,-7,21*,.,8,23*
Cc1c(C(=O)N/N=C/c2ccc(-c3ccccc3[N+](=O)[O-])o2)sc(N)c1C#N,16,4,26*,25,22,6
Cc1ccc(C2Nc3cccc4cccc(c34)N2)s1,6,5,27*,14,8,13
SMILES,PRMT1 FP inh,TCR CD3 inh,SIAE inh,HTRA1 inhibitor,ABHD4 inh,SIAE inh conf
O=S(=O)(NCCC(c1ccc(F)cc1)c1ccco1)c1ccccc1 (centres undefined),0,9,0,-26,-13,.
C[C@H]1COc2cc(Br)ccc2S(=O)(=O)N1Cc1cn(Cc2ccc(Cl)cc2)nn1,-5,.,-3,.,1,.
C=CCOc1ccc(CNn2cn[nH]c2=S)cc1OCC,-2,4,47*,2,5,-4
CC1(C)CC(=O)C(C=Nc2ccc(O)cc2)=C(O)C1,5,8,-6,2,26,.
C=CCSc1nnc(NC(=O)CCNC(=O)c2ccco2)s1,3,5,2,3,4,.
O=C(NNc1c2ccccc2nc2ccccc12)c1cccc(O)c1,-1,0,18*,18,20,6
C/C(C=NNC(=O)CSc1nc2ccccc2n1C)=C\c1ccccc1,-3,.,0,.,-1,.
COc1ccc(CCNCC(O)COc2cccc(C)c2)cc1OC (centres undefined),-3,.,-2,.,-2,.
COc1ccc(CCNC(=O)c2ccc(CN3CCC(Cc4ccccc4)CC3)cc2)cc1,0,-3,-9,4,-5,.
COC(=O)C1=C(C)N(C)C(=O)NC1c1cc2c(cc1[N+](=O)[O-])OCO2 (centres undefined),10,16,5,21,9,.
COc1cccc(CNC(=O)CCCN2C(=O)COc3ccc(C)cc32)c1OC,0,.,-5,.,1,.
O=C(CSc1nc2c(c(=O)n1-c1ccccc1)SCC2)NCC1CCCO1 (centres undefined),1,-1,31*,6,-3,-4
COC(=O)C1CN(C2CC2)CCS(=O)(=O)N1Cc1cn(Cc2ccc(Cl)cc2)nn1 (centres undefined),0,.,1,.,1,.
Cc1ccc(CNC(=O)[C@H]2O[C@@H](n3cnc4c(N)ncnc43)[C@H](O)[C@@H]2O)o1,2,6,17*,.,-4,20*
CCc1ccccc1NNC(=O)c1snnc1C,3,2,17*,.,2,4
CC(C)Cc1nnc(NC(=O)CCC(=O)NCc2ccccc2Cl)s1,-3,6,18*,12,7,-3
O=C(N/N=C\c1cc(Br)ccc1O)c1ccc(S(=O)(=O)N2CCCCC2)cc1,0,15,32*,26,7,39*
COc1ccc(S(=O)(=O)n2nc(OC(=O)C3CCCCC3)cc2N)cc1,0,-2,43*,-8,-3,50*
CCN(CC)C(=O)CC[C@H]1CC[C@]2(CCCN(S(=O)(=O)C3CCCCC3)C2)O1,-3,.,1,.,-3,.
